Measured values: publication PMC10416317 (Journal of medicinal chemistry, 2023)

Key:
AKR1B1 [1] = biological target: AKR1B1 (Mus musculus, UniProt P45376); experiment: Methylglyoxylate-metabolizing; type: in vivo; details: i.p. 120 mg/kg, 18h
SCoR2 [2] = biological target: T1, SCoR2 (Mus musculus, UniProt Q9JII6); type: in vivo; details: i.p. 120 mg/kg, 18h
T1 sequence (Q9JII6 1-325): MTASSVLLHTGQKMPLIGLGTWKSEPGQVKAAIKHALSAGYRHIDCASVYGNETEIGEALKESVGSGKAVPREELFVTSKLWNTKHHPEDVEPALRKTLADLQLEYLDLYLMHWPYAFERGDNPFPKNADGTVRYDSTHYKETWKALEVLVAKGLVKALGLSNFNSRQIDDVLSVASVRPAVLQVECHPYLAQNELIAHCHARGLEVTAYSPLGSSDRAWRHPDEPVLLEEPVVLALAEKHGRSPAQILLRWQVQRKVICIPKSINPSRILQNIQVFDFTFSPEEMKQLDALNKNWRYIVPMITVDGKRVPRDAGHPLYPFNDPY
Summary of the method: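 Mice received test compound 120 mg/kg i.p. (vehicle DMSO); liver, lung, heart, brain and spleen were harvested 18 h later. Tissues were homogenized in 50 mM phosphate pH 7.0, 150 mM NaCl, 100 μM EDTA/DTPA, clarified at 20,000xg, 4°C, and protein measured by BCA. Lysate started reactions with 200 μM SNO-CoA and 100 μM NADPH in phosphate/EDTA/DTPA buffer; 2 min; triplicate; n≥3.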

acute kidney injury = experiment: Ischemia/reperfusion-induced AKI model in mice; type: in vivo; details: mouse I/R AKI
SCoR2 [3] = biological target: T1, SCoR2; experiment: SNO-CoA-metabolizing activity in kidneys of treated mice; type: in vivo
Summary of the method: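 Mice got test compound i.p. with DMSO vehicle or were fed compound-containing diet; SCoR2-knockout mice served as comparators. Kidneys were taken 18 h after a single 20–120 mg/kg dose, or 24 h after I/R surgery done 18 h post-dose. Tissue was homogenized in 50 mM phosphate pH 7.0, 150 mM NaCl, 100 μM EDTA/DTPA, then clarified (20,000xg, 4°C) and BCA-normalized. Lysate started reactions with 200 μM SNO-CoA and 100 μM NADPH; 2 min, triplicate.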

AKR1B1 [4] = biological target: AKR1B1 (Homo sapiens, UniProt P15121); experiment: Inhibition of methylglyoxylate-metabolizing activity of purified AKR1B1; type: biochemical; details: ratio of IC50 values
SCoR2 [5] = biological target: T2, SCoR2 (Homo sapiens, UniProt P14550); experiment: Differential scanning fluorimetry; type: binding; details: 5 μM SCoR2, 250 μM compound; SCoR2 alone 48.3 (buffer), 48.0 (1% DMSO)
T2 sequence (P14550 1-325): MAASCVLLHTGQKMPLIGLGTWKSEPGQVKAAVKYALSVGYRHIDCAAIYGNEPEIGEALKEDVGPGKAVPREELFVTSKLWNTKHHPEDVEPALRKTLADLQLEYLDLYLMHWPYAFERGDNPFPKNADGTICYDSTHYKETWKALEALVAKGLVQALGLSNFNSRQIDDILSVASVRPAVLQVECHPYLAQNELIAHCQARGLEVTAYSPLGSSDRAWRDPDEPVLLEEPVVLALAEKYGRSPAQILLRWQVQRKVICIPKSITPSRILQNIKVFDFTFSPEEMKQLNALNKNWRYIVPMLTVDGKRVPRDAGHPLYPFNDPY

SCoR2 (AKR1A1) = biological target: T3, SCoR2 (AKR1A1) (Homo sapiens, UniProt P14550); experiment: Inhibition of DL-glyceraldehyde-metabolizing activity of purified SCoR2; type: biochemical; details: DL-glyceraldehyde as substrate, in vitro
T3 sequence (P14550 1-325): T2 sequence (P14550 1-325)
Summary of the method: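 Initial screen with recombinant human SCoR2 (C-terminal His tag, expressed in E. coli, Ni-NTA purified). The 1 ml cuvette held 20 nM SCoR2, 3 mM DL-glyceraldehyde and varying inhibitor in 50 mM phosphate pH 7.0. NADPH (100 μM) started the reaction, which ran 2 min. NADPH consumption slope was read spectrophotometrically and IC50 was obtained by curve fitting.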

[6] = diet with 125 mg/kg diet for 3 weeks or 12 weeks
[7] = 20 mg/kg i.p. 18 h before surgery, 24 h post-surgery

## O=C1NC(=O)C2(N1)c1ccccc1-c1ccc(C3CC3)cc12 (centres unmarked) [5-1]
AKR1B1 [1]
  Activity of kidney AKR1B1: did not inhibit
SCoR2 [2]
  Activity of SCoR2 in brain: not in brain
  Activity of SCoR2 in heart: inhibited
  Activity of SCoR2 in liver: inhibited
  Activity of SCoR2 in lung: inhibited
  Activity of SCoR2 in spleen: inhibited
Acute kidney injury; 120 mg/kg i.p. 18 h before surgery
  Protection against AKI: protected against AKI

## O=C1NC(=O)C2(N1)c1cc(F)ccc1-c1ccc(F)cc12 [Imirestat, imirestat]
SCoR2 [3]; 20 mg/kg i.p. 18 h before AKI surgery, 24 h post-surgery
  SNO-CoA-metabolic activity in kidneys following AKI: strongly inhibited
SCoR2 [3]; [6]
  SCoR2 activity in the kidney on drug diet: potently inhibited
Acute kidney injury; 20 mg/kg i.p. 18 h before surgery
  Protection against AKI: does not protect against AKI
Acute kidney injury; [7]
  Blood urea nitrogen (BUN) vs DMSO-treated mice: the same
  Serum creatinine vs DMSO-treated mice: the same
Acute kidney injury; [6]
  Protection against AKI: did not show protection against AKI
AKR1B1 [4]
  Times more potent at AKR1B1 (vs SCoR2): 1.2

## NC(=O)C1=CN([C@@H]2O[C@H](COP(=O)(O)OP(=O)(O)OC[C@H]3O[C@@H](n4cnc5c(N)ncnc54)[C@H](OP(=O)(O)O)[C@@H]3O)[C@@H](O)[C@H]2O)C=CC1 [NADPH]
SCoR2 [5]
  Melting temperature (Tm) of SCoR2, compound alone: 51.4 °C

## O=C1NC(=O)C2(N1)c1ccccc1-c1ccccc12 [compound 2]
SCoR2 (AKR1A1)
  Inhibition of SCoR2 / potency at SCoR2 (in words): less potent

## CC(/C=C1\SC(=S)N(CC(=O)O)C1=O)=C\c1ccccc1 [epalrestat, reference compound]
SCoR2 (AKR1A1)
  Inhibition of SCoR2 / potency at SCoR2 (in words): inhibit
